From article PMC4462192 (Bioorganic & medicinal chemistry letters, 2015)

Experiments:
RPMI-8226 cells = assay: intracellular lambda light chain ELISA; assay type: cell-based, human; settings: 48 hours, 5 mM, vs untreated control
Method in brief: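 RPMI-8226 cells were incubated for 48 hours with test compound at 5 mM, alongside untreated and lovastatin (20 μM) controls. Intracellular lambda light chain was quantified by ELISA and expressed as percent of untreated control, mean + SD, n=3. Significance versus untreated cells was assessed by unpaired two-tailed t-test at p<0.05.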

[1] = test system: Rab6 geranylgeranylation in RPMI-8226 cells; assay: immunoblot for membrane-bound Rab6; assay type: cell-based, human; settings: 48 hours, 5 mM, detergent (membrane) fraction
Method in brief: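 RPMI-8226 human myeloma cells were exposed to test compound at 5 mM or left untreated for 48 hours, with lovastatin at 20 μM as a global prenylation-disruption control. Cells were lysed by Triton X-114 partitioning to give the detergent (membrane) fraction, which was immunoblotted for Rab6 with calnexin as the loading control. Blots are representative of two independent studies.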

[2] = test system: farnesyl diphosphate synthase (FDPS); settings: cited from earlier work
GGTase II = molecular target: T1, GGTase II (Homo sapiens, UniProt P53611+Q92696); settings: cited from earlier work
T1 sequence (Q92696 1-567): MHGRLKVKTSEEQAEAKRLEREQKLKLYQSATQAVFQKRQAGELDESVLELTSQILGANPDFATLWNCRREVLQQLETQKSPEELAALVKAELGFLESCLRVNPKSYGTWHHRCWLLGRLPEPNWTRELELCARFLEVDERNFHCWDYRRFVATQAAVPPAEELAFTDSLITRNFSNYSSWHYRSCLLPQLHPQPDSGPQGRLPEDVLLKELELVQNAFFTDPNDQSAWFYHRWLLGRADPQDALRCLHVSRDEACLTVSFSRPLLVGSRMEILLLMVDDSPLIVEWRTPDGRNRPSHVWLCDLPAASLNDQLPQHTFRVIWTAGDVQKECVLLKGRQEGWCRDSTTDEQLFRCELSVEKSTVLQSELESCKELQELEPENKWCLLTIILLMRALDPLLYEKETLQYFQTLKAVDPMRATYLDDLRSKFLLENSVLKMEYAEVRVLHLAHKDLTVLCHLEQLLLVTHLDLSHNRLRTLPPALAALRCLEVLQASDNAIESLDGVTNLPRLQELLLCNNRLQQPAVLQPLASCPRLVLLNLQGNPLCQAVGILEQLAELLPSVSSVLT
T1 sequence (P53611 1-331): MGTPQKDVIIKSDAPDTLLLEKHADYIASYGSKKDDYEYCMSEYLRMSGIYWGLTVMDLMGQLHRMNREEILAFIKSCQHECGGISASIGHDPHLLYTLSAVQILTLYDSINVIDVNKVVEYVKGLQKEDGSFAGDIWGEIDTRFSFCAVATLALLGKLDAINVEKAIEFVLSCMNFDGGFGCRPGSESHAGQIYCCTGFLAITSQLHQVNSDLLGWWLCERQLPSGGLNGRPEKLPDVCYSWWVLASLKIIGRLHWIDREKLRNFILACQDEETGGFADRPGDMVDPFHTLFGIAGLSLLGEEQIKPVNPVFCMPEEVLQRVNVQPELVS

[3] = test system: geranylgeranyl diphosphate synthase (GGDPS); settings: cited from earlier work

Row | Compound | intracellular lambda light chain accumulation (RPMI-8226 cells) | membrane-bound Rab6 level [1] | activity against FDPS [2] | further results
1 | O=C(O)C(O)(Cc1ccc[n+]([O-])c1)P(=O)(O)O (stereo not drawn) [compound 6] | induce an accumulation of intracellular light chain | diminished the level of membrane-bound Rab6 to a lesser extent | – | –
2 | O=C(O)C(Cc1cccnc1)P(=O)(O)O (stereo not drawn) [compound 2, 2-(3-pyridinyl)-1-ethylidene-1,1-phosphonocarboxylic acid] | do not significantly alter light chain trafficking | diminished the level of membrane-bound Rab6 to a lesser extent | show little activity against FDPS | GGTase II potency relative to PEHPC (GGTase II): potency similar to PEHPC
3 | O=C(O)C(O)(Cc1cccnc1)P(=O)(O)O (stereo not drawn) [compound 1, 2-(3-pyridinyl)-1-hydroxyethylidene-1,1-phosphonocarboxylic acid] | induce an accumulation of intracellular light chain | induces a decrease in the amount of membrane-bound Rab6 | show little activity against FDPS | difference in activity between the enantiomers (GGTase II): ~ 4 fold
4 | O=C(O)C(O)(Cc1cnc2ccccn12)P(=O)(O)O (single isomer, unassigned; enantiomer 4) [(+)-enantiomer 4] | – | – | – | inhibition of other enzyme involved in isoprenoid biosynthesis, probably GGDPS [3]: weak inhibition; activity of (+)-enantiomer relative to (−)-enantiomer (GGTase II): ~ 60 fold
5 | O=C(O)C(Cc1ccc[n+]([O-])c1)P(=O)(O)O (stereo not drawn) [compound 7] | do not significantly alter light chain trafficking | did not decrease membrane-bound Rab6 levels | – | –
